What was measured:
[1] = test system: Plasmodium falciparum; experiment: Antimalarial activity against Plasmodium falciparum Itg2 in human erythrocytes by [3H]hypoxanthine uptake; type: functional, organism-based
[2] = molecular target: T1, Cysteine protease falcipain-3 (Plasmodium falciparum, UniProt Q9NBA7); experiment: Inhibition of Plasmodium falciparum recombinant falcipain-3
T1 sequence (Q9NBA7 whole entry): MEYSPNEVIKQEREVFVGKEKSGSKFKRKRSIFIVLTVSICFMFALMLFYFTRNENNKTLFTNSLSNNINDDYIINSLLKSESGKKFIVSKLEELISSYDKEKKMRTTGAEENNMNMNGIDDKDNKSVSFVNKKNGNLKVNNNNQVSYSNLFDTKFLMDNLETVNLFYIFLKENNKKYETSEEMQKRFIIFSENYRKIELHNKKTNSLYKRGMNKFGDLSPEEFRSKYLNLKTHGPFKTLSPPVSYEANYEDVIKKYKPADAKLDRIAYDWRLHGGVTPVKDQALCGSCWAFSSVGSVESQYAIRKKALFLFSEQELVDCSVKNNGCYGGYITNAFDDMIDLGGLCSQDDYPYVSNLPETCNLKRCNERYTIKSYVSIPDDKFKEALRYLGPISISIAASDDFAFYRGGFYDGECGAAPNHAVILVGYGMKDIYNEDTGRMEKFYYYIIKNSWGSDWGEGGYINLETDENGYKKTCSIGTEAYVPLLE

[3] = test system: Plasmodium falciparum; experiment: Antimalarial activity against chloroquine-resistant Plasmodium falciparum TM6 in human erythrocytes by [3H]hypoxanthine uptake; type: functional, organism-based
Method in brief: (§1)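 P. falciparum kept in continuous culture in human erythrocytes; compounds tested in triplicate on parasite-infected red cells. Growth read as parasite [3H]-hypoxanthine incorporation, and IC50 derived from it. TM6 is a chloroquine-resistant strain and 3D7 a chloroquine-sensitive strain.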

[4] = test system: Plasmodium falciparum; experiment: Antimalarial activity against chloroquine-sensitive Plasmodium falciparum 3D7 in human erythrocytes by [3H]hypoxanthine uptake; type: functional, organism-based; method in brief: as §1
[5] = molecular target: T2, Falcipain 2 (Plasmodium falciparum, UniProt Q9N6S8); experiment: Inhibition of Plasmodium falciparum recombinant falcipain-2
T2 sequence (Q9N6S8 whole entry): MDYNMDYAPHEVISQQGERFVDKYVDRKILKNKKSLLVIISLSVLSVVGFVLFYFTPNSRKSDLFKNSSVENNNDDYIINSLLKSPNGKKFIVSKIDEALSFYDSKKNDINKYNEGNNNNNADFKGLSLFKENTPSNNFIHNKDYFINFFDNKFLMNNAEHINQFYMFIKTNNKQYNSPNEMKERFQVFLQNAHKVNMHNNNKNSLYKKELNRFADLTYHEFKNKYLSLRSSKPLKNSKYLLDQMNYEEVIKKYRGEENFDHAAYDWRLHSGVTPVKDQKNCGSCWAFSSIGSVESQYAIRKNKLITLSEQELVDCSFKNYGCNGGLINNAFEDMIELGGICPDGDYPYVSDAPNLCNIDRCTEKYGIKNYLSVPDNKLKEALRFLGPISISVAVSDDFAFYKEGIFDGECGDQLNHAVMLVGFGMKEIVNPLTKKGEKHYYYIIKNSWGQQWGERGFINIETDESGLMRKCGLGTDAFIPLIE

## CC(C)C[C@H](NC(=O)N1CCOCC1)C(=O)N[C@H](/C=C/S(=O)(=O)c1ccccc1)CCc1ccccc1
[1]
  IC50: 0.003 µM
[2]
  IC50: 0.021 µM

## COC(=O)/C=C/[C@H](CCc1ccccc1)n1cccc(NC(=O)OCc2ccccc2)c1=O
[3]
  IC50: 35.3 µM
[2]
  IC50: > 25 µM
[4]
  IC50: 27.9 µM
[5]
  IC50: 19 µM

## O=C(Nc1cccn([C@H](/C=C/S(=O)(=O)c2ccccc2)Cc2ccccc2)c1=O)OCc1ccccc1
[3]
  IC50: 36 µM
[4]
  IC50: 35.7 µM

## O=C[C@H](Cc1ccccc1)n1cccc(NC(=O)OCc2ccccc2)c1=O
[3]
  IC50: 36 µM
[4]
  IC50: 37.3 µM

## O=C[C@H](CCc1ccccc1)n1cccc(NC(=O)OCc2ccccc2)c1=O
[3]
  IC50: 22.7 µM
[2]
  IC50: > 25 µM
[4]
  IC50: 31 µM
[5]
  IC50: 10.9 µM

## O=C(Nc1cccn([C@H](/C=C/S(=O)(=O)c2ccccc2)CCc2ccccc2)c1=O)OCc1ccccc1
[3]
  IC50: 9 µM
[4]
  IC50: 5.7 µM

Reference: ChEMBL document CHEMBL1158154, “Design and synthesis of novel 2-pyridone peptidomimetic falcipain 2/3 inhibitors” (Bioorg Med Chem Lett, 2008)
